Source: ChEMBL document CHEMBL1139376, “Synthesis and biological activity of human neuropeptide S analogues modified in position 5: identification of potent and pure neuropeptide S receptor antagonists” (J Med Chem, 2009)
Activity calls are given as the source filed them. The calls are words filed in the database; no cut-off is given here. Where a SMILES comes first, the peptide text is derived from it. [ ]: non-standard residue; d: D form. The star is where a group is joined. Bn = c1ccc(C*)cc1; Acm = CC(=O)NC*; tBu = CC(C)(C)*

Columns and labels:
[1] = biological target: T1, Neuropeptide S receptor (Mus musculus) (UniProt Q8BZP8); assay: Agonist activity at mouse NPSR expressed in HEK293 cells upto 10 uM by calcium mobilization assay; type: functional, cell-based
T1 sequence (whole entry): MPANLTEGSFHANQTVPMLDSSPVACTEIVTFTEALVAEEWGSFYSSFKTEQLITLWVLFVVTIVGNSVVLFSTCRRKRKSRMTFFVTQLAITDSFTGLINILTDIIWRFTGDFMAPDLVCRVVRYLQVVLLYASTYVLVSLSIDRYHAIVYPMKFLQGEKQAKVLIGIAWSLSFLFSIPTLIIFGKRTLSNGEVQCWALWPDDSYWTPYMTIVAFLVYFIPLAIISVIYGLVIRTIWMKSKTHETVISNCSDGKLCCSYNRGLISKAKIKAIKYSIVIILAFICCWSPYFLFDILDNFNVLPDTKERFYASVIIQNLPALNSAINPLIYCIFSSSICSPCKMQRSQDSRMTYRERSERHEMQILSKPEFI
Method in brief: (§1)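 HEK293 cells stably expressing mouse NPSR were grown in DMEM with 10% FBS, 2 mM glutamine and hygromycin. They were plated on poly-D-lysine wells and, the next day, loaded for 30 min at 37 °C with 3 μM Fluo-4 AM, 2.5 mM probenecid and 0.01% pluronic acid. Fluorescence was read at about 22 °C in HBSS with 20 mM HEPES, probenecid and 500 μM Brilliant Black. The response was the peak fluorescence change as % of baseline, from at least 4 experiments run in duplicate.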

Neuropeptide S receptor = biological target: T2, Neuropeptide S receptor (Mus musculus, UniProt Q8BZP8); assay: Agonist activity at mouse NPSR expressed in HEK293 cells by calcium mobilization assay; type: functional, cell-based; method in brief: as §1
T2 sequence (Q8BZP8 whole entry): T1 sequence (whole entry)

Mus musculus [2] = assay: Effect on locomotor activity in […] Swiss mouse assessed as number of rearings dosed at 1 nmol, icv befor 5 mins observed for 60 mins; type: functional, organism-based
Method in brief: (§2)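 Male Swiss mice (2 months, 25–30 g) received peptide i.c.v. at 0.01–1 nmole in 2 μl into the left ventricle under light ether anaesthesia, 5 min before testing. Each mouse was used once, in the light phase, with no food during testing. Activity was tracked for 60 min in 40 × 40 cm cages. Video recorded distance and immobility time, and an infrared beam array counted rearings. There were 4 experiments with 4 mice/group.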

Mus musculus [3] = assay: Effect on locomotor activity in […] Swiss mouse assessed as immobility time at 1 nmol, icv befor 5 mins observed for 60 mins; type: functional, organism-based; method in brief: as §2
Mus musculus [4] = assay: Effect on locomotor activity in […] Swiss mouse assessed as increase in cumulative distance traveled dosed at 1 nmol, icv before 5 mins observed for 60 mins; type: functional, organism-based; method in brief: as §2
Mus musculus [5] = assay: Effect on locomotor activity in […] Swiss mouse assessed as decrease in immobility time at 0.1 nmol, icv before 5 mins observed for 60 mins
Mus musculus [6] = assay: Effect on locomotor activity in […] Swiss mouse assessed as increase in number of rearings dosed at 0.1 nmol, icv before 5 mins observed for 60 mins; type: functional, organism-based; method in brief: as §2
Mus musculus [7] = assay: Effect on locomotor activity in […] Swiss mouse assessed as increase in cumulative distance traveled dosed at 0.1 nmol, icv before 5 mins observed for 60 mins; type: functional, organism-based; method in brief: as §2
[8] = biological target: T1, Neuropeptide S receptor (Mus musculus); assay: Agonist activity at mouse NPSR expressed in HEK293 cells by calcium mobilization assay relative to basal level; type: functional, cell-based; method in brief: as §1

For `CSCC[C@H](NC(=O)CNC(=O)[C@@H](NC(=O)CNC(=O)[C@@H](NC(=O)[C@@H](CSCNC(C)=O)NC(=O)[C@H](CC(N)=O)NC(=O)[C@H](CCCNC(=N)N)NC(=O)[C@H](Cc1ccccc1)NC(=O)[C@@H](N)CO)C(C)C)[C@@H](C)O)C(=O)N[C@@H](CCCCN)C(=O)N[C@@H](CCCCN)C(=O)N[C@H](C(=O)N[C@@H](CO)C(=O)N[C@@H](Cc1ccccc1)C(=O)N[C@@H](CCC(N)=O)C(=O)N[C@@H](CCCNC(=N)N)C(=O)N[C@@H](C)C(=O)N[C@@H](CCCCN)C(=O)N[C@@H](CO)C(=O)O)[C@@H](C)O` (H-SFRN[dC](Acm)VGTGMKKTSFQRAKS-OH), the Activity [1] was “inactive”.
For `CSCC[C@H](NC(=O)CNC(=O)[C@@H](NC(=O)CNC(=O)[C@@H](NC(=O)[C@@H](CSCc1ccccc1)NC(=O)[C@H](CC(N)=O)NC(=O)[C@H](CCCNC(=N)N)NC(=O)[C@H](Cc1ccccc1)NC(=O)[C@@H](N)CO)C(C)C)[C@@H](C)O)C(=O)N[C@@H](CCCCN)C(=O)N[C@@H](CCCCN)C(=O)N[C@H](C(=O)N[C@@H](CO)C(=O)N[C@@H](Cc1ccccc1)C(=O)N[C@@H](CCC(N)=O)C(=O)N[C@@H](CCCNC(=N)N)C(=O)N[C@@H](C)C(=O)N[C@@H](CCCCN)C(=O)N[C@@H](CO)C(=O)O)[C@@H](C)O` (H-SFRN[dC](Bn)VGTGMKKTSFQRAKS-OH), the Activity [1] was “inactive”.
With `CSCC[C@H](NC(=O)CNC(=O)[C@@H](NC(=O)CNC(=O)[C@@H](NC(=O)[C@@H](CSC(C)(C)C)NC(=O)[C@H](CC(N)=O)NC(=O)[C@H](CCCNC(=N)N)NC(=O)[C@H](Cc1ccccc1)NC(=O)[C@@H](N)CO)C(C)C)[C@@H](C)O)C(=O)N[C@@H](CCCCN)C(=O)N[C@@H](CCCCN)C(=O)N[C@H](C(=O)N[C@@H](CO)C(=O)N[C@@H](Cc1ccccc1)C(=O)N[C@@H](CCC(N)=O)C(=O)N[C@@H](CCCNC(=N)N)C(=O)N[C@@H](C)C(=O)N[C@@H](CCCCN)C(=O)N[C@@H](CO)C(=O)O)[C@@H](C)O` (H-SFRN[dC](tBu)VGTGMKKTSFQRAKS-OH) the Activity [1] was “inactive”.
`CSCC[C@H](NC(=O)CNC(=O)[C@@H](NC(=O)CNC(=O)[C@@H](NC(=O)[C@@H](Cc1ccccc1)NC(=O)[C@H](CC(N)=O)NC(=O)[C@H](CCCNC(=N)N)NC(=O)[C@H](Cc1ccccc1)NC(=O)[C@@H](N)CO)C(C)C)[C@@H](C)O)C(=O)N[C@@H](CCCCN)C(=O)N[C@@H](CCCCN)C(=O)N[C@H](C(=O)N[C@@H](CO)C(=O)N[C@@H](Cc1ccccc1)C(=O)N[C@@H](CCC(N)=O)C(=O)N[C@@H](CCCNC(=N)N)C(=O)N[C@@H](C)C(=O)N[C@@H](CCCCN)C(=O)N[C@@H](CO)C(=O)O)[C@@H](C)O` (H-SFRN[dF]VGTGMKKTSFQRAKS-OH) was tested, and the Activity [1] was “inactive”.
For `CSCC[C@H](NC(=O)CNC(=O)[C@@H](NC(=O)CNC(=O)[C@@H](NC(=O)[C@@H](CC(C)C)NC(=O)[C@H](CC(N)=O)NC(=O)[C@H](CCCNC(=N)N)NC(=O)[C@H](Cc1ccccc1)NC(=O)[C@@H](N)CO)C(C)C)[C@@H](C)O)C(=O)N[C@@H](CCCCN)C(=O)N[C@@H](CCCCN)C(=O)N[C@H](C(=O)N[C@@H](CO)C(=O)N[C@@H](Cc1ccccc1)C(=O)N[C@@H](CCC(N)=O)C(=O)N[C@@H](CCCNC(=N)N)C(=O)N[C@@H](C)C(=O)N[C@@H](CCCCN)C(=O)N[C@@H](CO)C(=O)O)[C@@H](C)O` (H-SFRN[dL]VGTGMKKTSFQRAKS-OH), the EC50 (Neuropeptide S receptor) was 0.0891 µM.
`CSCC[C@H](NC(=O)CNC(=O)[C@@H](NC(=O)CNC(=O)[C@@H](NC(=O)[C@@H](CCSC)NC(=O)[C@H](CC(N)=O)NC(=O)[C@H](CCCNC(=N)N)NC(=O)[C@H](Cc1ccccc1)NC(=O)[C@@H](N)CO)C(C)C)[C@@H](C)O)C(=O)N[C@@H](CCCCN)C(=O)N[C@@H](CCCCN)C(=O)N[C@H](C(=O)N[C@@H](CO)C(=O)N[C@@H](Cc1ccccc1)C(=O)N[C@@H](CCC(N)=O)C(=O)N[C@@H](CCCNC(=N)N)C(=O)N[C@@H](C)C(=O)N[C@@H](CCCCN)C(=O)N[C@@H](CO)C(=O)O)[C@@H](C)O` (H-SFRN[dM]VGTGMKKTSFQRAKS-OH) was tested, and the Activity [1] was “inactive”.
For `CSCC[C@H](NC(=O)CNC(=O)[C@@H](NC(=O)CNC(=O)[C@@H](NC(=O)[C@H](NC(=O)[C@H](CC(N)=O)NC(=O)[C@H](CCCNC(=N)N)NC(=O)[C@H](Cc1ccccc1)NC(=O)[C@@H](N)CO)C(C)C)C(C)C)[C@@H](C)O)C(=O)N[C@@H](CCCCN)C(=O)N[C@@H](CCCCN)C(=O)N[C@H](C(=O)N[C@@H](CO)C(=O)N[C@@H](Cc1ccccc1)C(=O)N[C@@H](CCC(N)=O)C(=O)N[C@@H](CCCNC(=N)N)C(=O)N[C@@H](C)C(=O)N[C@@H](CCCCN)C(=O)N[C@@H](CO)C(=O)O)[C@@H](C)O` (H-SFRN[dV]VGTGMKKTSFQRAKS-OH), the Activity (Mus musculus [2]) was “Active”, the Activity (Mus musculus [3]) was “Active” and the Activity [1] was “inactive”. For the same compound, the Activity (Mus musculus [4]) was “Active”.
`CSCC[C@H](NC(=O)CNC(=O)[C@@H](NC(=O)CNC(=O)[C@@H](NC(=O)[C@@H](Cc1c[nH]c2ccccc12)NC(=O)[C@H](CC(N)=O)NC(=O)[C@H](CCCNC(=N)N)NC(=O)[C@H](Cc1ccccc1)NC(=O)[C@@H](N)CO)C(C)C)[C@@H](C)O)C(=O)N[C@@H](CCCCN)C(=O)N[C@@H](CCCCN)C(=O)N[C@H](C(=O)N[C@@H](CO)C(=O)N[C@@H](Cc1ccccc1)C(=O)N[C@@H](CCC(N)=O)C(=O)N[C@@H](CCCNC(=N)N)C(=O)N[C@@H](C)C(=O)N[C@@H](CCCCN)C(=O)N[C@@H](CO)C(=O)O)[C@@H](C)O` (H-SFRN[dW]VGTGMKKTSFQRAKS-OH) was tested, and the Activity [1] was “inactive”.
For “H-SFRNGVGTGMKKTSFQRAKS-OH [NEUROPEPTIDE S]”, the Activity (Mus musculus [5]) was “Active”, the Activity (Mus musculus [6]) was “Active” and the EC50 (Neuropeptide S receptor) was 0.00224 µM. The Activity (Mus musculus [7]) was “Active”.
For H-SFRNWVGTGMKKTSFQRAKS-OH, the Emax [8] was 30%.
